Experimental data taken from the EternaBench riboswitch data.

System: MS2 coat protein
Test: apparent Kd, MS2 coat protein; higher = weaker binding; RNA-MaP array
How it was run: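 The designed RNAs, transcribed from sequenced DNA templates on an Illumina sequencing chip, were incubated with fluorescently labeled MS2 coat protein at room temperature. Protein ranged from 1.5 nM to 3 μM, with 0.8–1.5 h incubation at the lowest and 10–20 min at the highest concentrations, in Tris-HCl pH 7.5 buffer with KCl, MgCl2, BSA, DTT, tRNA and Tween20, with or without input ligand. The median of per-cluster binding-curve fits gives the apparent Kd, and designs measured on fewer than 10 clusters were excluded.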

[1] = designed as: OFF switch for flavin mononucleotide, no ligand
[2] = ligand present: flavin mononucleotide, designed as: OFF switch for flavin mononucleotide
[3] = designed as: OFF switch for theophylline, no ligand
[4] = ligand present: theophylline, designed as: OFF switch for theophylline
[5] = designed as: ON switch for tryptophan, no ligand
[6] = ligand present: tryptophan, designed as: ON switch for tryptophan
[7] = designed as: ON switch for flavin mononucleotide, no ligand
[8] = ligand present: flavin mononucleotide, designed as: ON switch for flavin mononucleotide

Sequence | apparent Kd [1] | apparent Kd [2] | further results
AAAACUUCUAAGAAGGUGAUUUGGGCAUAUCGUCGUUUUACAUGAGGAUCACCCAUGUUUAACGUCAAGGAUAUUAGGGAUUCC | 6.11 nM | 5.9 nM | 
CAGCAACAAUUGGAUACCAGCCAUUACAGGUAUCAUUAUAACAUGAGGAUCACCCAUGUAGGCCCUUGGCAGCCAUUGGUGUAAG |  |  | apparent Kd [3]: 39.1 nM; apparent Kd [4]: 106 nM
ACAGACAAGUAGAAGGCAAUGAGGAGUGAAAAUUGAGGAUAUACCAGCAUGAGUGCCUACAUGAGGAUCACCCAUGUGUAGAUU | 388 nM | 395 nM | 
AGACACAUGAGGAUCACCCAUGUACACGAGCGAGGACCGGUACGGCCGCCACUCGUCCAAGCAACUAAUGAGACUCGUAAGAUGG |  |  | apparent Kd [5]: 24.6 nM; apparent Kd [6]: 29.3 nM
ACAUACAUGAGGAUCACCCAUGUGGGAUCUUCCUCUAAAACUAAGGAUAUGUCAGUUGGUUAACUACAGAAGGUAGGUCGGAAC | 313 nM | 306 nM | 
GACGGACAUGAGGAUCACCCAUGUUCUGGCAGCGUAGGAUAUGAAGGGAUGAUUGUACGUUCAGAAGGACGACCUG |  |  | apparent Kd [7]: 10.3 nM; apparent Kd [8]: 7.53 nM
AGUACAUCGGAGAAGGUGCAAGGUUAGCUUUCGCAAGGAUAUCCACACCCUUAGUACAGUGCUACAUGAGGAUCACCCAUGUUA | 10.1 nM | 10.2 nM | 
GACCUGUUAGGAUAUCGAAGGAGUCAAUACCAAGUGAGACACGAGAAGGAACAUGAGGAUCACCCAUGUGAACC | 11.4 nM | 15.7 nM | 
GCGUGACAUGAGGAUCACCCAUGUGGCCUCGGGCUAGGAUAUGCUGAUAUACUCACCACCGCAGAAGGAGCUUCAC |  |  | apparent Kd [7]: 142 nM; apparent Kd [8]: 131 nM
AAACGGUAAGGAUAUCCACCAGGAUUGGAGCCACCUAAUUCGGAGAAGGUACAUGAGGAUCACCCAUGUCGGGU | 146 nM | 124 nM | 
GUAGAACCGCAGAAGGCAUUGAUUCGAGAGCGAUGAGGAUAUGCUCGUCGACAUGAGGAUCACCCAUGUUUACGAUUGAGAUAU |  |  | apparent Kd [7]: 15.1 nM; apparent Kd [8]: 9.74 nM
UCUUUUCAACAGAAGGAAUGCAGGCGAUAUGAUUGUUUCCGUCAGACAUGAGGAUCACCCAUGUAUUAGGAUAUGUGAAACAGU | 6.2 nM | 7.15 nM | 
GAUUCGCAGUCGGCCGCCACUAACAUGAGCUGCUAGUUAUUAUCACAUGAGGAUCACCCAUGUCUUAGGACCGGGACAACCUGUU |  |  | apparent Kd [5]: 77.7 nM; apparent Kd [6]: 71 nM
CAUUCUUUAGUAAGGAUAUCAACUUGUUUAUAUAAUGAGAAGGUACAUGAGGAUCACCCAUGUCUCACAUCGGU | 8.72 nM | 7.9 nM | 
CACUGACAACGAGGAUAUGGUCGAGCCAGACAUGAGGAUCACCCAUGUAUCGAAAGCAAUAAACUCCAGAAGGCGUAACAGUUG |  |  | apparent Kd [7]: 10.4 nM; apparent Kd [8]: 11.6 nM
GAUCGACAUGAGGAUCACCCAUGUGAGGAUAUACCGCGGACUCCGUCUGCAUGUUAGGGUAGAAGGCACCGAGC | 14.1 nM | 13.1 nM | 
CGGAAACAUGAGGAUCACCCAUGUGUAGAAAAGACAGGAUAUGACAAGGGCUUGAAGUGCUCAGAAGGGUCUGGAC |  |  | apparent Kd [7]: 15.4 nM; apparent Kd [8]: 11.2 nM
AGCAAUACAUAAGGAUAUGACAUCCAAGAGGAAUCAGAAGGUAUGCAGGCGACAUGAGGAUCACCCAUGUAAUCAUGAGGCAAU |  |  | apparent Kd [7]: 19.4 nM; apparent Kd [8]: 15.8 nM
GCACCGCGAGGAUAUACUCUGGCUAUAAUACCAUAUGACAAACAUGAGGAUCACCCAUGUAGAAGGCGCGAUGU | 10.4 nM | 14.2 nM | 
UUUUACGCAAGUAAUUCCCGGGAACCGGAUACCAGCUCCUCCAACAGCCCUUGGCAGCCGACCACAUGAGGAUCACCCAUGUUUC |  |  | apparent Kd [3]: 11.7 nM; apparent Kd [4]: 19.3 nM
UUGCAAUAGUAGAAGGACCACUCAAGUGUGACGGUAGGAUAUACGGUACAUGAGGAUCACCCAUGUGAGACUACAGCCCUCUCC | 20 nM | 21.9 nM | 
UGAACACUGUGAGGAUAUCCACAUGAGGAUCACCCAUGUUUCCUCAGUGAUGCUAUAGCUUCCACGGAGAAGGCACAUGUAAUC | 31.2 nM | 48.2 nM | 
UUGUCACAUGAGGAUCACCCAUGUAAGAGAUUCCAAGGAUAUAUUAUCGGGUAAAAUGAAAUAGAAGGUGGUCAGA |  |  | apparent Kd [7]: 90.3 nM; apparent Kd [8]: 65.6 nM
CGAAAUUCAGUAAGGAUAUUAGGAGGCUCUGCGGCUAAGAAGGUACAUGAGGAUCACCCAUGUGGCACCGCAUG | 7.65 nM | 7.82 nM | 
GCAUAUGCAUACAUGAGGAUCACCCAUGUGGAACUAAGGGCGAAGGAUAUGUGUUAAACUACGAGACAGAAGGUCGUGAGUAGA |  |  | apparent Kd [7]: 19.9 nM; apparent Kd [8]: 15.2 nM
GGGUAACAUGAGGAUCACCCAUGUGAGGAUAUCCAUUGUUGGCGACCGGUACGACCACGGAGAAGGCACAGUUC | 35 nM | 69.5 nM | 
UCCCGCUGCACAGGAUAUUGGAAAAUACAUGAGGAUCACCCAUGUGCUUAUAUGAGGUCUGCCUCCAAGAAGGGUGAGAUAAUC | 113 nM | 89.6 nM | 
AGGCCCUCACAUGAGGAUCACCCAUGUACGUACGCAGGUGGAAGAAGGCCGGUACAACCUAAUCCGGAGGAUAUUCGAAUUAAC | 372 nM | 199 nM | 

Sequence | apparent Kd [1] | apparent Kd [2] | further results
GGAUCACAUGAGGAUCACCCAUGUCAGGAUAUUAUGCCCUCCCAGUUGCUGAGACAUUUAAGAAGGGACGUGUA | 13.5 nM | 14.3 nM | 
AAGGGCGACGGACAGGAUAUAGUUAUUGUUACAUGAGGAUCACCCAUGUCUCCAGGUCUUUGACGCUAGAAGGGUCCCUCCUCGAC |  |  | apparent Kd [7]: 61.2 nM; apparent Kd [8]: 26.5 nM
ACUGAUUAUGUGAGGAUAUCGCUUUCAGGCAGAAACGAGAAGGCACAUGAGGAUCACCCAUGUUACGUCCACUG | 6.64 nM | 9.56 nM | 
AGUGGGUUUCAGGAUAUAAUAUUAUCAACCAUAUUAGAAGGGAAUACAUGAGGAUCACCCAUGUUGAGUAUACG | 11.7 nM | 9.38 nM | 
GGUAUCGUAGGAUAUUAAUGUAGCCACAUGAGGAUCACCCAUGUAGUUCUAGUGGACCGUUAAGAAGGACGUGAUC | 66.1 nM | 82.8 nM | 
GCAUGCGGCAAGGAUAUCAAUGCUAUGGUCUAAUGAGAAGGUGCCACAUGAGGAUCACCCAUGUUUCCGGCGAG | 30.8 nM | 123 nM | 
GACGUGGUGAAGAAGGGCUGACGUAACCGGUGAGCAGGAUAUUCGACUCAUUAAUACAUGAGGAUCACCCAUGUUCGGUAGCGC | 24.8 nM | 68 nM | 
UGAGUUUACUGAGGAUAUUCGGGUCCGACGACAUGAGGAUCACCCAUGUUAGUAAUGCUGCAAGGGAAGAAGGCAGAAAGAACU | 13.7 nM | 10.7 nM | 
CCUUCCUAGUGAGGAUAUCGGCUUGGACUCGAGCGAGAAGGCACCUAAUCGAAGAACUUUUAUCCACAUGAGGAUCACCCAUGU |  |  | apparent Kd [7]: 11.8 nM; apparent Kd [8]: 11.1 nM
ACAACGUAACGAGGAUAUAAUCUAAAAGUUCGGUGACGUAGACAUGAGGAUCACCCAUGUUAGUAUUAGAAGGCGUUCGGCGGG | 14.4 nM | 41.9 nM | 
CCAGGACAUGAGGAUCACCCAUGUCAACAUCAAAUAAGCGCGUAGGAUAUCAAUACUGAAAGCUUUGAGAAGGACGAGAGGGUA |  |  | apparent Kd [7]: 22.8 nM; apparent Kd [8]: 17.8 nM
ACGAUGAUAGAAGGAUAUAGGCCGAACAUGAGGGACAUGAGGAUCACCCAUGUGACAGUCGGACCCUAGAAGGUCUCGAUACUC | 21.2 nM | 15.1 nM | 
CCACGACUAGGAUAUACCUAUGUUCACUCGUGAUCAAGGACACAUGAGGAUCACCCAUGUAGAAGGAGUCGCUA | 8.84 nM | 10.6 nM | 
AACAUACAUGAGGAUCACCCAUGUCAAGAGAUGAAAGGAUAUAACUCUAUCAGGGUAAAGUAAGAAGGUUCGACUA |  |  | apparent Kd [7]: 23.5 nM; apparent Kd [8]: 20.1 nM
UUACGGGAAGGAUAUCAUUGAAGGUACAUGAGGAUCACCCAUGUCUGAUGCGCAUCGCCGUGAGAAGGUCCUGCUU | 38.2 nM | 14.9 nM | 
GAACUUCGAGUCAGGAUAUGUACAUCAAAACCAAAACAGAAGGGACAUGAGGAUCACCCAUGUGAGCUAGGAUU | 14.3 nM | 14.4 nM | 
AUCAUGUUAGGAUAUACAAUGUAACGAUCAUUCUUGUAUGCGUAGAAGGAACAUGAGGAUCACCCAUGUGGAAG | 43 nM | 46.8 nM | 
UACAAAUAUCAUUACAUGAGGAUCACCCAUGUGGGACGUCGUAGAAGGGAGAUUCAAAUACAAGCUCAGGAUAUACAACUUCUG |  |  | apparent Kd [7]: 181 nM; apparent Kd [8]: 80.1 nM
ACUCAGUGAGGAUAUAUAGACGAGGAAAAGUGGAAACUUGAAUAGAAGGCACAUGAGGAUCACCCAUGUCGACG | 8.5 nM | 10.8 nM | 
CAAGAAUGACGUACAGAUAACAAUAACGAUACCAGUACAUCAUUAUACCCUUGGCAGCGUUUCACAUGAGGAUCACCCAUGUACA |  |  | apparent Kd [3]: 17.4 nM; apparent Kd [4]: 18.4 nM
AAAAUACAUGAGGAUCACCCAUGUCGCAAAUGCAUAGGAUAUGAUGAUGCUAAACACGCAUCAGAAGGAUGUAGAA |  |  | apparent Kd [7]: 10.9 nM; apparent Kd [8]: 9.52 nM
GUCAGGCAACAGAAGGGAGGAUAUAACCGACAUGAGGAUCACCCAUGUGUAAAAGAAACAGUCGCUCAGGAUAUGUUCAACGUG |  |  | apparent Kd [7]: 15.9 nM; apparent Kd [8]: 9.36 nM
AGGUAGCGAGACUUACAUGAGGAUCACCCAUGUACCACGCGGAAGGAUAUAACGGCAGGCUUUGCUUAGAAGGUCCGCGGUACU | 26.9 nM | 20.4 nM | 
GAUCGUUGGGUAAGGAUAUAAGUUUAUUGCUUGGGUUAGAAGGUACAUGAGGAUCACCCAUGUAGGUGAGUCAC | 76.2 nM | 61.8 nM | 
CGGUGAUAUGAAGGAUAUGCACAUGAGGAUCACCCAUGUAACCACUAGAACAAAACGUAGUAACCGCAGAAGGUCAGCAGUAGU |  |  | apparent Kd [7]: 23.6 nM; apparent Kd [8]: 14.5 nM
GGAUGAAGGAAGGAUAUUACGCAGCAACGACCGUAAGAAGGUCCAACAUGAGGAUCACCCAUGUGGUGCUUACU | 33.2 nM | 159 nM | 
AUGCUGUGAGGAUAUCAGUCCCAGAAAAGCUGGCCGCUGACUGAGAAGGCACAUGAGGAUCACCCAUGUUCAAC | 10.2 nM | 15.7 nM | 
